Reference: ChEMBL document CHEMBL4251598, “Development of novel bis-pyrazole derivatives as antitumor agents with potent apoptosis induction effects and DNA damage” (Eur J Med Chem, 2018)
Active and inactive are the calls of the source.

Tests used:
[1] = tested on: SMMC-7721; assay: Induction of apoptosis in human SMMC7721 cells assessed as apoptotic cells after 72 hrs by FITC-Annexin-V/7AAD/propidium iodide staining based flow cytometry; format: functional, cell-based
Outline: (§1)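 SMMC-7721 cells cultured overnight, then treated in triplicate with 0.2, 0.8 or 3.2 μM, vehicle, or ADM (3.2 μM) for 72 h. Stained with annexin V and PI (methods section: APC-annexin V/7-AAD) for 15 min at room temperature. Mean ± SD of three independent experiments.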

[2] = Acute toxicity in ICR mouse at 200 to 488.3 mg/kg, ip; format: organism-based; conditions: in vivo
Outline: (§2)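 Female ICR mice, 10 per group, single intraperitoneal injection at 488.3, 390.6, 312.5, 250 or 200 mg/kg, or vehicle control. Survival, eating, drinking, body weight and activity were monitored for up to 14 days after dosing. MTD was defined as the highest dose giving no drug-related moribund state or death, with temporary body-weight loss within 20%. LD50 was calculated from mortality.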

[3] = tested on: SMMC-7721; assay: Antitumor activity against human SMMC7721 cells xenografted in BALB/c mouse assessed as tumor growth inhibition at 15 mg/kg, ip measured after 19 days relative to control; format: functional; conditions: SMMC-7721, ip, 456 h, read-out: TGI
Outline: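 Female BALB/c nude mice, 5-6 weeks old, inoculated subcutaneously with 10^6 SMMC-7721 cells. At 50-100 mm³ tumours, mice were randomized to ip compound (15 or 30 mg/kg), ADM (15 mg/kg) or vehicle, n = 6 per group. Caliper volume ½(L×W²) measured every 3 days to day 19, with body weight monitored. Tumours excised and weighed at the end.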

[4] = Acute toxicity in ICR mouse assessed as survival at 488.3 mg/kg, ip measured on day 14; format: organism-based; conditions: in vivo; outline: as §2
[5] = tested on: HCT-116; assay: Potency index, ratio of ADM IC50 to compound IC50 for human HCT116 cells; format: functional
[6] = tested on: HCT-116; assay: Potency index, ratio of 5-FU IC50 to compound IC50 for human HCT116 cells; format: functional
[7] = tested on: SMMC-7721; assay: Potency index, ratio of 5-FU IC50 to compound IC50 for human SMMC7721 cells; format: functional
[8] = tested on: SMMC-7721; assay: Potency index, ratio of ADM IC50 to compound IC50 for human SMMC7721 cells; format: functional
[9] = tested on: L02; assay: Cytotoxicity against human LO2 cells assessed as reduction in cell survival at 0.2 to 5 uM after 72 hrs by MTT assay; format: cell-based; conditions: l02, 72 h
Outline: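 LO2 normal liver cells in DMEM with 10% FBS, plated at 10^4 cells/mL, adhered overnight. Exposed to graded concentrations for 72 h alongside SMMC-7721. MTT added for the last 4 h, formazan dissolved in DMSO, A570 read. Percent inhibition, mean ± SD of three independent experiments.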

[10] = tested on: SGC-7901; assay: Potency index, ratio of 5-FU IC50 to compound IC50 for human SGC7901 cells; format: functional
[11] = tested on: SMMC-7721; assay: Induction of apoptosis in human SMMC7721 cells assessed as increase in cleaved PARP expression at 3.2 uM after 72 hrs by Western blot analysis relative to control; format: functional, cell-based
Outline: (§3)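 Sub-confluent SMMC-7721 cells treated with vehicle, compound or ADM at indicated concentrations for 72 h. Lysed on ice in NP-40/deoxycholate/SDS buffer with PMSF and leupeptin. Up to 50 µg protein run on SDS-PAGE, transferred to PVDF and probed with specific antibodies; ECL detection. Bands quantified by densitometry relative to β-actin, mean ± SD of three experiments.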

[12] = Acute toxicity in ICR mouse assessed as survival at 390.6 mg/kg, ip measured on day 14; format: organism-based; conditions: in vivo; outline: as §2
[13] = tested on: SMMC-7721; assay: Induction of apoptosis in human SMMC7721 cells assessed as reduction in Bcl2 expression after 72 hrs by Western blot analysis; format: functional, cell-based; outline: as §3
[14] = tested on: SGC-7901; assay: Antiproliferative activity against human SGC7901 cells after 72 hrs by MTT assay; format: functional, cell-based; conditions: SGC-7901, 72 h
Outline: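 Cells in DMEM with 10% FBS, 10^4 cells/mL, adhered overnight at 37 °C, 5% CO2. Treated in triplicate with a range of concentrations for 72 h. MTT (5 mg/mL solution) added for the last 4 h, formazan dissolved in DMSO, absorbance read at 570 nm. IC50 calculated from percent inhibition. Mean ± SD of three independent experiments.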

[15] = Acute toxicity in ICR mouse assessed as survival at 250 mg/kg, ip measured on day 14; format: organism-based; conditions: in vivo; outline: as §2
[16] = tested on: Mus musculus; assay: Acute toxicity in ICR mouse assessed as effect on drinking behaviour at 200 mg/kg, ip measured up to 14 days post dose; format: organism-based; conditions: in vivo, 336 h; outline: as §2
[17] = tested on: SMMC-7721; assay: Antiproliferative activity against human SMMC7721 cells assessed as inhibition of cell proliferation at 25 uM after 72 hrs by MTT assay relative to control; format: functional; conditions: SMMC-7721, 72 h
Outline: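 Cells in DMEM with 10% FBS, plated at 10^4 cells/mL, adhered overnight. Treated at 25 μM for 72 h. MTT added for the last 4 h, formazan dissolved in DMSO, A570 read. Inhibition expressed as percent of untreated. Mean + SD from three separate measurements.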

[18] = tested on: SMMC-7721; assay: Induction of apoptosis in human SMMC7721 cells assessed as apoptotic cells at 3.2 uM after 72 hrs by FITC-Annexin-V/7AAD/propidium iodide staining based flow cytometry relative to control; format: functional; outline: as §1
[19] = tested on: SGC-7901; assay: Potency index, ratio of ADM IC50 to compound IC50 for human SGC7901 cells; format: functional
[20] = tested on: Mus musculus; assay: Acute toxicity in ICR mouse assessed as mouse mortality level at 200, ip measured on day 1 to 3 days post dose; format: organism-based; conditions: in vivo; outline: as §2
[21] = tested on: Mus musculus; assay: Acute toxicity in ICR mouse assessed as effect on body weight at 200 mg/kg, ip measured up to 14 days post dose; format: organism-based; conditions: in vivo, 336 h; outline: as §2
[22] = tested on: SMMC-7721; assay: Induction of apoptosis in human SMMC7721 cells assessed as increase in cleaved PARP expression at 0.2 to 3.2 uM after 72 hrs by Western blot analysis relative to control; format: functional, cell-based; outline: as §3
[23] = Acute toxicity in ICR mouse assessed as survival at 200 mg/kg, ip measured on day 14; format: organism-based; conditions: in vivo; outline: as §2
[24] = tested on: SMMC-7721; assay: Induction of apoptosis in human SMMC7721 cells assessed as increase in cleaved caspase-3 expression at 0.2 to 3.2 uM after 72 hrs by Western blot analysis relative to control; format: functional, cell-based; outline: as §3
[25] = tested on: SMMC-7721; assay: Induction of apoptosis in human SMMC7721 cells assessed as increase in cleaved caspase-3 expression at 3.2 uM after 72 hrs by Western blot analysis relative to control; format: functional, cell-based; outline: as §3
[26] = tested on: Mus musculus; assay: Acute toxicity in ICR mouse assessed as mouse mortality level at 312.5 mg/kg, ip measured on day 3 post dose; format: organism-based; conditions: in vivo; outline: as §2
[27] = tested on: Mus musculus; assay: Acute toxicity in ICR mouse assessed as mouse mortality level at 200 to 312.5 mg/kg, ip measured on day 5 to 14 post dose; format: organism-based; conditions: in vivo; outline: as §2
[28] = tested on: Mus musculus; assay: Acute toxicity in ICR mouse assessed as mouse mortality level at 200 to 488.3 mg/kg, ip measured at 1 to 4 hrs post dose; format: organism-based; conditions: in vivo; outline: as §2
[29] = Acute toxicity in ICR mouse assessed as survival at 312.5 mg/kg, ip measured on day 14; format: organism-based; conditions: in vivo; outline: as §2

For COc1ccc(Oc2c(/C=N\OCc3c(Cl)c(-c4ccc(Cl)cc4)nn3C)c(C)nn2C)cc1, the Activity [1] was “Dose-dependent effect”, the LD50 [2] was 350 mg/kg and the inhibition in vivo at 15 mg/kg [3] was 44%. The survival at 14 day [4] was 10%, the “Ratio IC50” value [5] was 2 - 3 and the “Ratio IC50” value [6] was 17 - 50. For the same compound, the “Ratio IC50” value [7] was 17 - 50, the “Ratio IC50” value [8] was 2 - 3 and the Activity [9] was “Non-Toxic”. The “Ratio IC50” value [10] was 17 - 50, the Activity [11] was “Active” and the survival at 14 day [12] was 40%. The Activity [13] was “Dose-dependent effect”, the IC50 [14] was 2010 nM and the survival at 14 day [15] was 70%. For the same compound, the Activity [16] was “Non-Toxic”, the inhibition at 25 µM [17] was 80% and the Activity [18] was 63.2%. The “Ratio IC50” value [19] was 2 - 3, the Activity [20] was “Non-Toxic” and the Activity [21] was “Non-Toxic”. The Activity [22] was “Active”, the survival at 14 day [23] was 100% and the Activity [24] was “Active”. For the same compound, the Activity [25] was “Active”, the Activity [26] was “Non-Toxic” and the Activity [27] was “Non-Toxic”. For the same compound, the Activity [28] was “Non-Toxic” and the survival at 14 day [29] was 60%.
